Measured values collected from several papers.
In brackets after ≈: the same amount, converted by molar mass.

CCOC(=O)C1=C(CN2CCN(Cc3ccccc3B(O)O)CC2)NC(c2nccs2)=NC1c1ccc(F)cc1Br (stereo not drawn)
EC50 (Hepatitis B virus; viral replication, inhibitor, qPCR; HepDES19; 72 h): 1.47 µM

Cc1ccc(C2Oc3ccccc3C=C2[N+](=O)[O-])cc1 (stereo not drawn)
IC50 (Leishmania tropica; parasite growth; THP-1; 72 h, intracellular, amastigote): 164 µg/mL

C[C@@H]1[C@H](O)[C@@H](C)/C=C/C=C/C=C/C=C/C=C/C=C/C=C/[C@H](O[C@@H]2O[C@H](C)[C@@H](O)[C@H](N)[C@@H]2O)C[C@@H]2O[C@](O)(C[C@@H](O)C[C@@H](O)[C@H](O)CC[C@@H](O)C[C@@H](O)CC(=O)O[C@H]1C)C[C@H](O)[C@H]2C(=O)O
MIC (Saccharomyces cerevisiae; microbial growth, broth dilution; BY4741; 48 h): 0.25 µg/mL (≈ 0.271 µM)

Cc1ccc(N=Nc2c(N)nn3c(-c4ccc(C)cc4)cc(-c4ccc(OCc5ccccc5)cc4)nc23)cc1
MFC (Saccharomyces cerevisiae; microbial killing, broth dilution; ATCC9763): 250 µg/mL (≈ 477 µM)

CCOC(=O)C1=C(CN2CCC[C@@H]2C(=O)Nc2cccc(B(O)O)c2)NC(c2nccs2)=N[C@@H]1c1ccc(F)cc1Br
EC50 (Hepatitis B virus; viral replication, inhibitor, qPCR; HepDES19; 72 h): 2.6 µM

Cc1ccc(N=Nc2c(N)nn3c(-c4ccco4)cc(-c4ccc(OCc5ccccc5)cc4)nc23)cc1
MFC (Saccharomyces cerevisiae; microbial killing, broth dilution; ATCC9763): 62.5 µg/mL (≈ 125 µM)

O=[N+]([O-])C1=Cc2ccccc2OC1c1ccc(F)cc1 (stereo not drawn)
IC50 (Leishmania tropica; parasite growth; THP-1; 72 h, intracellular, amastigote): 147 µg/mL

CNC(=S)NN=Cc1ccc(OC)cc1
IC50 (Leishmania tropica; parasite growth; J774.A1; 72 h, intracellular, amastigote): 22.7 µM

O=[N+]([O-])C1=Cc2ccccc2OC1c1ccc(Cl)cc1 (stereo not drawn)
IC50 (Leishmania tropica; parasite growth; THP-1; 72 h, intracellular, amastigote): 155 µg/mL

CNC(=S)NN=Cc1ccc(F)cc1
IC50 (Leishmania tropica; parasite growth; J774.A1; 72 h, intracellular, amastigote): 762 µM

Cc1ccc(COc2cccc(C3Oc4ccccc4C=C3[N+](=O)[O-])c2)cc1 (stereo not drawn)
IC50 (Leishmania tropica; parasite growth; THP-1; 72 h, intracellular, amastigote): 162 µg/mL

COc1ccc(N=Nc2c(N)nn3c(-c4ccc(C)cc4)cc(-c4ccc(OCc5ccccc5)cc4)nc23)cc1
MFC (Saccharomyces cerevisiae; microbial killing, broth dilution; ATCC9763): 125 µg/mL (≈ 231 µM)

COc1ccc(C=NNC(=S)Nc2cccnc2)cc1OC
IC50 (Leishmania tropica; parasite growth, MTT; 72 h, promastigote): > 1000 µM

Cc1ccc(N=Nc2c(N)nn3c(-c4ccc(Cl)cc4Cl)cc(-c4ccc(OCc5ccccc5)cc4)nc23)cc1
MFC (Saccharomyces cerevisiae; microbial killing, broth dilution; ATCC9763): 125 µg/mL (≈ 216 µM)

CCOC(=O)C1=C(CN2CCCC2C(=O)Nc2cccc(B3OC(C)(C)C(C)(C)O3)c2)NC(c2nccs2)=NC1c1ccc(F)cc1Br (stereo not drawn)
EC50 (Hepatitis B virus; viral replication, inhibitor, qPCR; HepDES19; 72 h): 0.37 µM

Cc1ccc(-c2cc(-c3ccc(OCc4ccccc4)cc3)nc3c(N=Nc4ccc(F)cc4)c(N)nn23)cc1
MIC (Saccharomyces cerevisiae; microbial growth, broth dilution; ATCC9763): 62.5 µg/mL (≈ 118 µM)

O=[N+]([O-])C1=Cc2ccccc2OC1c1ccccc1OCc1ccccc1Cl (stereo not drawn)
IC50 (Leishmania tropica; parasite growth; THP-1; 72 h, intracellular, amastigote): 171 µg/mL

CNC(=S)NN=Cc1ccc(C)cc1
IC50 (Leishmania tropica; parasite growth, MTT; 72 h, promastigote): 1050 µM

O=[N+]([O-])C1=Cc2ccccc2OC1c1cccc(Br)c1 (stereo not drawn)
IC50 (Leishmania tropica; parasite growth; THP-1; 72 h, intracellular, amastigote): 171 µg/mL

C[C@@H]1[C@H](O)[C@@H](C)/C=C/C=C/C=C/C=C/C=C/C=C/C=C/[C@H](O[C@@H]2O[C@H](C)[C@@H](O)[C@H](N)[C@@H]2O)C[C@@H]2O[C@](O)(C[C@@H](O)C[C@@H](O)[C@H](O)CC[C@@H](O)C[C@@H](O)CC(=O)O[C@H]1C)C[C@H](O)[C@H]2C(=O)O
IC50 (Leishmania tropica; parasite growth, MTT; 72 h, promastigote): 17.9 µM

CC(=O)N1CCN(c2ccc(OCC3COC(Cn4ccnc4)(c4ccc(Cl)cc4Cl)O3)cc2)CC1 (stereo not drawn)
MFC (Saccharomyces cerevisiae; microbial killing, broth dilution; ATCC9763): 15.6 µg/mL (≈ 29.4 µM)

CCOC(=O)C1=C(CN2CCCC2C(=O)Nc2ccc(B3OC(C)(C)C(C)(C)O3)cc2)NC(c2nccs2)=NC1c1ccc(F)cc1Br (stereo not drawn)
EC50 (Hepatitis B virus; viral replication, inhibitor, qPCR; HepDES19; 72 h): 0.37 µM

COc1ccc(N=Nc2c(N)nn3c(-c4ccco4)cc(-c4ccc(OCc5ccccc5)cc4)nc23)cc1
MFC (Saccharomyces cerevisiae; microbial killing, broth dilution; ATCC9763): 125 µg/mL (≈ 242 µM)

CCOC(=O)C1=C(CN2CCC[C@@H]2C(=O)Nc2ccc(B(O)O)cc2)NC(c2nccs2)=N[C@@H]1c1ccc(F)cc1Br
EC50 (Hepatitis B virus; viral replication, inhibitor, qPCR; HepDES19; 72 h): 3.93 µM

Cc1ccc(COc2ccc(C3Oc4ccccc4C=C3[N+](=O)[O-])cc2)cc1 (stereo not drawn)
IC50 (Leishmania tropica; parasite growth; THP-1; 72 h, intracellular, amastigote): 150 µg/mL

OC(Cn1cncn1)(Cn1cncn1)c1ccc(F)cc1F
MIC (Saccharomyces cerevisiae; microbial growth, broth dilution; BY4741; 48 h): 4 µg/mL (≈ 13.1 µM)

CNC(=S)NN=Cc1ccc(OC)c(OC)c1
IC50 (Leishmania tropica; parasite growth; J774.A1; 72 h, intracellular, amastigote): 454 µM

CCOC(=O)C1=C(CN2CCC(C(=O)Nc3cccc(B4OC(C)(C)C(C)(C)O4)c3)C2)NC(c2nccs2)=NC1c1ccc(F)cc1Br (stereo not drawn)
EC50 (Hepatitis B virus; viral replication, inhibitor, qPCR; HepDES19; 72 h): 0.87 µM

S=C(NN=Cc1ccc(Br)cc1)Nc1cccnc1
IC50 (Leishmania tropica; parasite growth, MTT; 72 h, promastigote): 551 µM

CCOC(=O)C1=C(CN2CCN(Cc3cccc(B4OC(C)(C)C(C)(C)O4)c3)CC2)NC(c2nccs2)=NC1c1ccc(F)cc1Br (stereo not drawn)
EC50 (Hepatitis B virus; viral replication, inhibitor, qPCR; HepDES19; 72 h): 1.3 µM

Fc1ccc(C=NNC(=S)Nc2cccnc2)cc1
IC50 (Leishmania tropica; parasite growth; J774.A1; 72 h, intracellular, amastigote): 201 µM

O=[N+]([O-])C1=Cc2ccccc2OC1c1cccc(Cl)c1 (stereo not drawn)
IC50 (Leishmania tropica; parasite growth; THP-1; 72 h, intracellular, amastigote): 151 µg/mL

COc1ccc(N=Nc2c(N)nn3c(-c4ccc(Cl)cc4Cl)cc(-c4ccc(OCc5ccccc5)cc4)nc23)cc1
MIC (Saccharomyces cerevisiae; microbial growth, broth dilution; ATCC9763): 125 µg/mL (≈ 210 µM)
